Experimental data as given in publication PMC3057471 (Biochemistry, 2011).
Where “and” joins values, the source holds several entries; their conditions need not be identical. Identical values can stand only once. Where no end group is shown, it is not given here.

Experiments:
[1] = molecular target: Lethocerus troponin C, F1 isoform (Lethocerus); experiment: other fluorescence titration
[2] = molecular target: T1, F2 TnC (Lethocerus indicus, UniProt Q868D3); experiment: TnH peptide binding to F2 TnC by competition with melittin; settings: 20 °C, 20 mM Tris-HCl pH 6.8, 100 mM NaCl
T1 sequence (Q868D3 1-158): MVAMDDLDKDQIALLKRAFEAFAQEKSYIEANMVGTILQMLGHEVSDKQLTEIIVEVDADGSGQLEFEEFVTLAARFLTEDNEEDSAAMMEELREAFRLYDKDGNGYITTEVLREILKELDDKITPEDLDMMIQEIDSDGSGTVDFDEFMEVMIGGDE
Method in brief: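 Recombinant F2 TnC was expressed in E. coli BL21(DE3), purified on Ni-NTA, His-tag cleaved with TEV, then purified by gel filtration. Melittin (0.33 μM) plus F2 TnC (1.4 μM with 1 mM Ca2+) was titrated with synthetic test peptides (TnH fragments). Binding was read by melittin Trp fluorescence (excitation 280 nm, emission 290–400 nm) at 20 °C, pH 6.8 Tris/100 mM NaCl; Mg2+ was 5 mM.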

[3] = molecular target: T2, F1 TnC (Lethocerus indicus, UniProt Q868D4); settings: C lobe of F1 TnC, essentially Ca^2+ independent; cited from earlier work
T2 sequence (Q868D4 1-158): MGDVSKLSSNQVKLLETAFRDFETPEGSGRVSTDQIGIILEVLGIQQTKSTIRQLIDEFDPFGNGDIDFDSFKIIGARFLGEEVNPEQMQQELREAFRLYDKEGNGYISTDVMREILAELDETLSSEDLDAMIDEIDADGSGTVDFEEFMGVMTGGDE

[4] = molecular target: T2, F1 TnC; experiment: TnH peptide binding to F1 TnC by competition with melittin; settings: 20 °C, 20 mM Tris-HCl pH 6.8, 100 mM NaCl
Method in brief: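 Competition assay: mixtures of melittin and F1 TnC were titrated with synthetic test peptides (TnH fragments; >95% HPLC, sequences MALDI-verified). Displacement was followed by melittin Trp fluorescence (excitation 280 nm, emission 290–400 nm). Conditions were 20 °C, 20 mM Tris-HCl pH 6.8, 100 mM NaCl, with 1 mM Ca2+, 5 mM Mg2+, or both.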

[5] = molecular target: Lethocerus troponin C, F2 isoform (Lethocerus); experiment: other fluorescence titration
[6] = Ca^2+ association constants of chromophoric chelators; assay type: binding; settings: 20 °C, 20 mM Tris-HCl pH 6.8, 100 mM NaCl
[7] = 1 mM Ca^2+ and 5 mM Mg^2+, competition with melittin
[8] = 5 mM Mg^2+, competition with melittin

## TnH(126−159) peptide of Lethocerus troponin H
[1]
  Kd: 12200 nM and 3700 nM and 9100 nM

## YDLNSQVNDLRGKFVKPTLKKVSKYENKFAKLQKK [TnH(126−159)]
[2]; [7]
  Kd: 3500 ± 800 nM
[2]; 1 mM Ca^2+, competition with melittin 0.33 μM, F2 TnC 1.4 μM
  Kd: 3100 ± 800 nM
[2]; [8]
  Kd: 13500 ± 3500 nM
[3]
  Equilibrium dissociation constant range for F1 TnC: in the micromolar range
[4]; 1 mM Ca^2+
  Kd: 3700 ± 1100 nM
[4]; 5 mM Mg^2+
  Kd: 9100 ± 3200 nM
[4]; metal: none (0.2 mM EGTA)
  Kd: 12200 ± 3400 nM

## Melittin from honey bee venom (from UniProt P01501 44-70) (peptide)
[5]
  Kd: 840 nM and 190 nM and 770 nM
[1]
  Kd: 41 nM and 8.3 nM and 32 nM

## YKAKKAKKGFMTPERKKKLRLLLRKKAAEELKK [TnH(30−61)]
[2]; 1 mM Ca^2+ (holo), competition with melittin 0.33 μM, F2 TnC 1.4 μM
  Kd: 7.8 ± 0.15 nM
[2]; [7]
  Kd: 6.7 ± 0.9 nM
[2]; [8]
  Kd: 38.5 ± 5.2 nM
[3]
  Equilibrium dissociation constant range for F1 TnC: in the nanomolar range
[4]; 1 mM Ca^2+ and 5 mM Mg^2+
  Kd: 1.3 ± 0.4 nM
[4]; 1 mM Ca^2+
  Kd: 0.9 ± 0.2 nM
[4]; 5 mM Mg^2+
  Kd: 2.2 ± 0.4 nM
[4]; metal: none (0.2 mM EGTA)
  Kd: 1.9 ± 0.6 nM

## TnH(30−61) peptide of Lethocerus troponin H
[1]
  Kd: 1.3 nM and 1.9 nM and 2.2 nM

## O=C(O)CN(CC(=O)O)c1ccc(Br)cc1OCCOc1cc(Br)ccc1N(CC(=O)O)CC(=O)O [5,5′-dibromo BAPTA]
[6]
  Equilibrium association constant for Ca^2+ (KCa): (6.3 ± 0.5) × 10^5 M^−1

## O=C(O)CN(CC(=O)O)c1ccccc1OCCOc1cc([N+](=O)[O-])ccc1N(CC(=O)O)CC(=O)O [5-nitro BAPTA]
[6]
  Equilibrium association constant for Ca^2+ (KCa): (4.1 ± 0.3) × 10^4 M^−1
